# Assay results as given in ChEMBL document CHEMBL1649483, “Molecular analysis of the gyrA and gyrB quinolone resistance-determining regions of fluoroquinolone-resistant Clostridium difficile mutants selected in vitro” (2009).
# What was measured:
# Format in all cases: functional
# Clostridioides difficile [1] = assay: Antimicrobial activity against Clostridium difficile 630e selected after 4 ug/ml of moxifloxacin by Etest method
# Summary of the method: (§1)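 Stable in vitro-selected mutant tested for gatifloxacin susceptibility by Etest, per the manufacturer's instructions, with an 8 μg/ml breakpoint. For selection, the parent was grown in antibiotic-free brain heart infusion (BHI) for 24 h at 35°C under anaerobic conditions. […] Later steps used double the MIC. Stability was confirmed by three subcultures.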
# Clostridioides difficile [2] = assay: Antimicrobial activity against Clostridium difficile BI2F harboring GyrB Glu466Lys mutant gene selected after 8 ug/ml of levofloxacin by Etest method; summary of the method: as §1
# Clostridioides difficile [3] = assay: Antimicrobial activity against Clostridium difficile A422c selected after 2 ug/ml of moxifloxacin by Etest method; summary of the method: as §1
# Clostridioides difficile [4] = assay: Antimicrobial activity against Clostridium difficile CD25 expressing tcdA, tcdB gene and GyrB Ser416Ala mutant gene by Etest method
# Clostridioides difficile [5] = assay: Antimicrobial activity against Clostridium difficile C253A selected after 4 ug/ml of levofloxacin by Etest method; summary of the method: as §1
# Clostridioides difficile [6] = assay: Antimicrobial activity against Clostridium difficile BI2a harboring GyrB Arg447Lys mutant gene selected after 2 ug/ml of moxifloxacin by Etest method; summary of the method: as §1
# Clostridioides difficile [7] = assay: Antimicrobial activity against Clostridium difficile 630C selected after 4 ug/ml of levofloxacin by Etest method; summary of the method: as §1
# Clostridioides difficile [8] = assay: Antimicrobial activity against Clostridium difficile C253D selected after 8 ug/ml of levofloxacin by Etest method
# Clostridioides difficile [9] = assay: Antimicrobial activity against Clostridium difficile A422I harboring GyrA Thr82Ile and GyrB Leu451Phe mutant genes selected after 8 ug/ml of levofloxacin by Etest method; summary of the method: as §1
# Clostridioides difficile [10] = assay: Antimicrobial activity against Clostridium difficile C253f selected after 4 ug/ml of moxifloxacin by Etest method
# Clostridioides difficile [11] = assay: Antimicrobial activity against Clostridium difficile C253e selected after 4 ug/ml of moxifloxacin by Etest method
# Clostridioides difficile [12] = assay: Antimicrobial activity against Clostridium difficile A422d selected after 4 ug/ml of moxifloxacin by Etest method; summary of the method: as §1
# Clostridioides difficile [13] = assay: Antimicrobial activity against Clostridium difficile 630h harboring GyrB […] mutant gene selected after 8 ug/ml of moxifloxacin by Etest method; summary of the method: as §1
# Clostridioides difficile [14] = assay: Antimicrobial activity against Clostridium difficile BI2e harboring GyrB Arg447Lys and Asp426Asn mutant gene selected after 32 ug/ml of moxifloxacin by Etest method; summary of the method: as §1
# Clostridioides difficile [15] = assay: Antimicrobial activity against Clostridium difficile CD5b harboring GyrB Ser416Ala mutant gene selected after 2 ug/ml of moxifloxacin by Etest method
# Clostridioides difficile [16] = assay: Antimicrobial activity against Clostridium difficile 630B selected after 4 ug/ml of levofloxacin by Etest method; summary of the method: as §1
# Clostridioides difficile [17] = assay: Antimicrobial activity against Clostridium difficile A422H harboring GyrA Thr82Ile and GyrB Leu451Phe mutant genes selected after 8 ug/ml of levofloxacin by Etest method; summary of the method: as §1
# Clostridioides difficile [18] = assay: Antimicrobial activity against Clostridium difficile CD5D harboring GyrB Ser416Ala mutant gene selected after 8 ug/ml of levofloxacin by Etest method
# Clostridioides difficile [19] = assay: Antimicrobial activity against Clostridium difficile A422 expressing tcdA and tcdB gene by Etest method
# Summary of the method: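 Parent clinical or nontoxigenic isolate tested for gatifloxacin susceptibility by Etest, run per the manufacturer's instructions; a fluoroquinolone breakpoint of 8 μg/ml was applied.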
# Clostridioides difficile [20] = assay: Antimicrobial activity against Clostridium difficile CD5E harboring GyrB Ser416Ala mutant gene selected after 8 ug/ml of levofloxacin by Etest method
# Clostridioides difficile [21] = assay: Antimicrobial activity against Clostridium difficile A422E harboring GyrB Leu451Phe mutant gene selected after 8 ug/ml of levofloxacin by agar dilution method
# Clostridioides difficile [22] = assay: Antimicrobial activity against Clostridium difficile C253 expressing tcdA and tcdB gene by agar dilution method
# Clostridioides difficile [23] = assay: Antimicrobial activity against Clostridium difficile 630B selected after 4 ug/ml of levofloxacin by agar dilution method
# Clostridioides difficile [24] = assay: Antimicrobial activity against Clostridium difficile CD5b harboring GyrB Ser416Ala mutant gene selected after 2 ug/ml of moxifloxacin by agar dilution method
# Clostridioides difficile [25] = assay: Antimicrobial activity against Clostridium difficile BI2E harboring GyrB Glu466Lys mutant gene selected after 8 ug/ml of levofloxacin by agar dilution method
# Clostridioides difficile [26] = assay: Antimicrobial activity against Clostridium difficile 630 expressing tcdA and tcdB gene by agar dilution method
# Clostridioides difficile [27] = assay: Antimicrobial activity against Clostridium difficile CD5E harboring GyrB Ser416Ala mutant gene selected after 8 ug/ml of levofloxacin by agar dilution method
# Clostridioides difficile [28] = assay: Antimicrobial activity against Clostridium difficile CD5 2-g harboring GyrA Ala118Ser, Thr82Ala and GyrB Ser416Ala mutant genes selected after 8 ug/ml of moxifloxacin by agar dilution method
# Clostridioides difficile [29] = assay: Antimicrobial activity against Clostridium difficile BI2D harboring GyrB Glu466Lys mutant gene selected after 8 ug/ml of levofloxacin by agar dilution method
# Clostridioides difficile [30] = assay: Antimicrobial activity against Clostridium difficile A422F harboring GyrB Leu451Phe mutant gene selected after 8 ug/ml of levofloxacin by agar dilution method
# Clostridioides difficile [31] = assay: Antimicrobial activity against Clostridium difficile C253c selected after 2 ug/ml of moxifloxacin by agar dilution method
# Clostridioides difficile [32] = assay: Antimicrobial activity against Clostridium difficile C253B selected after 4 ug/ml of levofloxacin by agar dilution method
# Clostridioides difficile [33] = assay: Antimicrobial activity against Clostridium difficile A422G harboring GyrA Thr82Ile and GyrB Leu451Phe mutant genes selected after 8 ug/ml of levofloxacin by agar dilution method
# Clostridioides difficile [34] = assay: Antimicrobial activity against Clostridium difficile CD5a harboring GyrB Ser416Ala mutant gene selected after 2 ug/ml of moxifloxacin by agar dilution method
# Clostridioides difficile [35] = assay: Antimicrobial activity against Clostridium difficile CD25 expressing tcdA, tcdB gene and GyrB Ser416Ala mutant by agar dilution method
# Clostridioides difficile [36] = assay: Antimicrobial activity against Clostridium difficile C253h harboring GyrA Ala118Ser mutant gene selected after 8 ug/ml of moxifloxacin by agar dilution method
# Clostridioides difficile [37] = assay: Antimicrobial activity against Clostridium difficile CD5 1-g harboring GyrA Ala92Glu and GyrB Ser416Ala mutant genes selected after 8 ug/ml of moxifloxacin by agar dilution method
# Clostridioides difficile [38] = assay: Antimicrobial activity against Clostridium difficile BI2e harboring GyrB Arg447Lys and Asp426Asn mutant gene selected after 32 ug/ml of moxifloxacin by agar dilution method
# Clostridioides difficile [39] = assay: Antimicrobial activity against Clostridium difficile C253g harboring GyrA Ala118Ser mutant gene selected after 8 ug/ml of moxifloxacin by agar dilution method
# Clostridioides difficile [40] = assay: Antimicrobial activity against Clostridium difficile CD5i harboring GyrA Ala92Glu and GyrB Ser416Ala mutant genes selected after 8 ug/ml of moxifloxacin by agar dilution method
# Clostridioides difficile [41] = assay: Antimicrobial activity against Clostridium difficile CD5e harboring GyrB Ser416Ala mutant gene selected after 4 ug/ml of moxifloxacin by agar dilution method
structure (smiles),measurement,setting,value
COc1c(N2CCNC(C)C2)c(F)cc2c(=O)c(C(=O)O)cn(C3CC3)c12 (stereo unspecified) [GATIFLOXACIN],MIC,Clostridioides difficile [1],2 µg/mL
same,MIC,Clostridioides difficile [2],≥ 32 µg/mL
same,MIC,Clostridioides difficile [3],1.5 µg/mL
same,MIC,Clostridioides difficile [4],0.5 µg/mL
same,MIC,Clostridioides difficile [5],0.5 µg/mL
same,MIC,Clostridioides difficile [6],1.5 µg/mL
same,MIC,Clostridioides difficile [7],0.75 µg/mL
same,MIC,Clostridioides difficile [8],1 µg/mL
same,MIC,Clostridioides difficile [9],≥ 32 µg/mL
same,MIC,Clostridioides difficile [10],1 µg/mL
same,MIC,Clostridioides difficile [11],1 µg/mL
same,MIC,Clostridioides difficile [12],1.5 µg/mL
same,MIC,Clostridioides difficile [13],≥ 32 µg/mL
same,MIC,Clostridioides difficile [14],6 µg/mL
same,MIC,Clostridioides difficile [15],0.75 µg/mL
same,MIC,Clostridioides difficile [16],0.75 µg/mL
same,MIC,Clostridioides difficile [17],≥ 32 µg/mL
same,MIC,Clostridioides difficile [18],2 µg/mL
same,MIC,Clostridioides difficile [19],0.75 µg/mL
same,MIC,Clostridioides difficile [20],2 µg/mL
C[C@H]1COc2c(N3CCN(C)CC3)c(F)cc3c(=O)c(C(=O)O)cn1c23.C[C@H]1COc2c(N3CCN(C)CC3)c(F)cc3c(=O)c(C(=O)O)cn1c23.O [LEVOFLOXACIN],MIC,Clostridioides difficile [21],2 µg/mL
same,MIC,Clostridioides difficile [22],2 µg/mL
same,MIC,Clostridioides difficile [23],1 µg/mL
same,MIC,Clostridioides difficile [24],2 µg/mL
same,MIC,Clostridioides difficile [25],16 µg/mL
same,MIC,Clostridioides difficile [26],2 µg/mL
same,MIC,Clostridioides difficile [27],2 µg/mL
same,MIC,Clostridioides difficile [28],64 µg/mL
same,MIC,Clostridioides difficile [29],16 µg/mL
same,MIC,Clostridioides difficile [30],2 µg/mL
same,MIC,Clostridioides difficile [31],4 µg/mL
same,MIC,Clostridioides difficile [32],1 µg/mL
same,MIC,Clostridioides difficile [33],64 µg/mL
same,MIC,Clostridioides difficile [34],2 µg/mL
same,MIC,Clostridioides difficile [35],2 µg/mL
same,MIC,Clostridioides difficile [36],64 µg/mL
same,MIC,Clostridioides difficile [37],16 µg/mL
same,MIC,Clostridioides difficile [38],64 µg/mL
same,MIC,Clostridioides difficile [39],64 µg/mL
same,MIC,Clostridioides difficile [40],16 µg/mL
same,MIC,Clostridioides difficile [41],2 µg/mL
